Activity calls are given as the source filed them. No cut-off for these calls is given here.
Legend:
[1] = Insulinotropic activity in rat RIN5F cells assessed as glucose dependent insulin secretion per ug of total protein at 10 uM; format: functional
Method in brief: (§1)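 RIN5F cells seeded at 0.2×10^6 per well and grown overnight to 80% confluence. Preincubated 40 min in Krebs-Ringer Hepes buffer (1.1 mM glucose, 0.5% BSA, pH 7.4). Then exposed 30 min at 37 °C to compound with 16.7 mM glucose. Supernatant insulin by rat insulin ELISA, normalized to total protein (pg/μg/h). n = 3, mean ± SD.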

[2] = Insulinotropic activity in rat RIN5F cells assessed as glucose dependent insulin secretion per ug of total protein at 0.1 uM; format: functional; method in brief: as §1
[3] = Insulinotropic activity in rat RIN5F cells assessed as glucose dependent insulin secretion per ug of total protein at 1 uM; format: functional; method in brief: as §1
Mus musculus [4] = assay: Antidiabetic activity in overnight fasted C57BL/6J mouse assessed as reduction in serum glucose level at 1 uM to 100 uM, ip after 120 mins; format: functional, organism-based
Method in brief: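 Male C57BL/6J mice (8–12 weeks, 25–30 g), n = 6 per group, fasted overnight. Single ip dose of 1, 10 or 100 μM/kg/10 mL in saline (saline vehicle control). Retro-orbital blood under light ether at 0, 30, 60 and 120 min. Serum glucose by GOD/POD method, duplicate samples. Baseline-corrected curves and 0–120 min AUC; mean ± SEM.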

Mus musculus [5] = assay: Antidiabetic activity in ip dosed overnight fasted C57BL/6J mouse assessed as serum insulin level by ELISA; format: functional, organism-based
Method in brief: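 Male C57BL/6J mice (8–12 weeks, 25–30 g), randomized into groups of n = 6 by fed glucose and fasted overnight. Single ip dose of 1, 10 or 100 μM/kg/10 mL, suspended in normal saline (saline vehicle control). Retro-orbital blood taken under light ether at 30 min. Serum stored at -70 °C, then assayed by rat/mouse insulin ELISA. Mean ± SEM.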

[6] = Insulinotropic activity in rat RIN5F cells assessed as insulin secretion per ug of total protein at 0.1 uM; format: functional
Method in brief: (§2)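 RIN5F cells seeded at 0.2×10^6 per well, grown overnight to 80% confluence, then preincubated 40 min in Krebs-Ringer Hepes buffer (1.1 mM glucose, 0.5% BSA, pH 7.4). Incubated 30 min at 37 °C with compound in the absence of glucose (0 mM). Secreted insulin by rat insulin ELISA, normalized to total protein (pg/μg/h). n = 3, mean ± SD.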

[7] = Insulinotropic activity in rat RIN5F cells assessed as insulin secretion per ug of total protein at 10 uM; format: functional; method in brief: as §2
[8] = Insulinotropic activity in rat RIN5F cells assessed as insulin secretion per ug of total protein at 1 uM; format: functional; method in brief: as §2
Mus musculus [9] = assay: Antidiabetic activity in overnight fasted C57BL/6J mouse assessed as reduction in serum glucose level at 1 uM to 100 uM, ip after 30 mins; format: functional, organism-based
Method in brief: (§3)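 Male C57BL/6J mice (8–12 weeks, 25–30 g, bred in-house) randomized into groups (n = 6) by fed glucose, fasted overnight with water ad libitum. Compounds suspended in normal saline given ip at 1, 10 and 100 μM/kg/10 mL right after 0 min bleed. Retro-orbital blood under light ether at 0, 30, 60, 120 min; serum glucose by GOD/POD method, duplicate samples; mean ± SEM.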

Mus musculus [10] = assay: Antidiabetic activity in overnight fasted C57BL/6J mouse assessed as reduction in serum glucose level at 1 uM to 100 uM, ip after 60 mins; format: functional, organism-based; method in brief: as §3

| Structure (SMILES) | Activity [1] [pg/h] | Activity [2] [pg/h] | Activity [3] [pg/µg/h] | further results |
| --- | --- | --- | --- | --- |
| Clc1cnc2scc(C3=NCCN3)c2c1 | 29 | 12.6 | 15 | – |
| Clc1cnc2[nH]c(C3CCCCC3)c(C3=NCCN3)c2c1 | 28.9 | 12.6 | 15 | – |
| c1cnc2[nH]c(C3CCCCC3)c(C3=NCCN3)c2c1 | 28 | 12.4 | 14.3 | – |
| CCc1sc2ncccc2c1C1=NCCN1 | 29.1 | 13 | 15.5 | – |
| c1ccc(Cc2sc3ncccc3c2C2=NCCN2)cc1 | 31.6 | 14.4 | 18.8 | – |
| Cc1sc2ncccc2c1C1=NCCN1 | 31.8 | 14.5 | 18.9 | – |
| Clc1cnc2sc(C3CCCCC3)c(C3=NCCN3)c2c1 | 28.7 | 12.9 | 15.1 | – |
| c1cnc2sc(C3CCCCC3)c(C3=NCCN3)c2c1 | 28.1 | 12.6 | 14.7 | – |
| Cc1[nH]c2ncc(Cl)cc2c1C1=NCCN1 | 41.7 | 19.3 | 27.7 | Activity (Mus musculus [4]): Active; Activity (Mus musculus [5]): Dose-dependent effect |
| c1cnc2[nH]cc(C3=NCCN3)c2c1 | 28 | 12.1 | 14.1 | – |
| c1cnc2scc(C3=NCCN3)c2c1 | 28.2 | 12.2 | 14.2 | – |
| CCCCNC(=O)NS(=O)(=O)c1ccc(C)cc1 [TOLBUTAMIDE] | 35.2 | 20 | – | Activity [6]: 19.7 pg/h; Activity [7]: 34.4 pg/h; Activity [8]: 20.7 pg/h |
| Clc1cnc2[nH]cc(C3=NCCN3)c2c1 | 29.6 | 12.4 | 15.2 | – |
| Clc1cnc2sc(-c3ccccc3)c(C3=NCCN3)c2c1 | 39 | 18 | 25.4 | – |
| Cc1[nH]c2ncccc2c1C1=NCCN1 | 32.4 | 14.9 | 18 | – |
| Clc1cnc2[nH]c(Cc3ccccc3)c(C3=NCCN3)c2c1 | 31.9 | 14.4 | 18.3 | – |
| c1ccc(Cc2[nH]c3ncccc3c2C2=NCCN2)cc1 | 32.6 | 14.8 | 18.2 | – |
| Cc1sc2ncc(Cl)cc2c1C1=NCCN1 | 41.5 | 19.2 | 27.5 | Activity (Mus musculus [4]): Active; Activity (Mus musculus [5]): Dose-dependent effect |
| Cc1[nH]c2ccc(Cl)cc2c1C1=NCCN1 | 36.5 | 16.3 | 22.4 | Activity (Mus musculus [9]): Active; Activity (Mus musculus [10]): Active |
| Clc1cnc2[nH]c(-c3ccccc3)c(C3=NCCN3)c2c1 | 39.2 | 18.2 | 25.5 | – |
| c1ccc(-c2[nH]c3ncccc3c2C2=NCCN2)cc1 | 32.5 | 14.1 | 18.1 | – |
| CCc1[nH]c2ncccc2c1C1=NCCN1 | 29.1 | 13.3 | 16.4 | – |
| c1ccc(-c2sc3ncccc3c2C2=NCCN2)cc1 | 31.9 | 14.7 | 18 | – |
| CCc1sc2ncc(Cl)cc2c1C1=NCCN1 | 39.8 | 18.5 | 26.5 | – |
| Clc1cnc2sc(Cc3ccccc3)c(C3=NCCN3)c2c1 | 31.9 | 13.9 | 18.2 | – |
| CCc1[nH]c2ncc(Cl)cc2c1C1=NCCN1 | 39.9 | 18.9 | 26.1 | – |

From ChEMBL document CHEMBL1149716, “Synthesis and antidiabetic activity of 2,5-disubstituted-3-imidazol-2-yl-pyrrolo[2,3-b]pyridines and thieno[2,3-b]pyridines” (2007)
